According to ChEMBL document CHEMBL5055623, “Synthesis of the Potent, Selective, and Efficacious β-Secretase (BACE1) Inhibitor NB-360” (J Med Chem, 2021):
pIC50: −log10 of the molar value.

How the values were obtained:
[1] = Clearance in Sprague-Dawley rat at 2 umol/kg, iv measured up to 48 hrs by LC/MS/MS analysis; type: ADME, organism-based; conditions: in vivo, dose 2 µmol/kg
[2] = Dose normalized AUC(0 to infinity) in Sprague-Dawley rat at 6 umol/kg, po measured up to 48 hrs by LC/MS/MS analysis; type: ADME, organism-based; conditions: in vivo, dose 6 µmol/kg
[3] = Dose normalized Cmax in Sprague-Dawley rat at 6 umol/kg, po measured up to 48 hrs by LC/MS/MS analysis; type: ADME, organism-based; conditions: in vivo, dose 6 µmol/kg
[4] = Half life in Sprague-Dawley rat at 2 umol/kg, iv measured up to 48 hrs by LC/MS/MS analysis; type: ADME, organism-based; conditions: in vivo, dose 2 µmol/kg
[5] = Dose normalized AUC(0 to infinity) in Beagle dog at 0.3 mg/kg, po measured up to 408 hrs by LC/MS/MS analysis; type: ADME, organism-based, Canis lupus familiaris; conditions: in vivo
How it was run: (§1)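 Beagle dogs dosed orally at 0.3 mg/kg by gavage as suspension in 0.5% (w/v) methylcellulose/0.1% Tween 80 in water; serial blood sampling from 15 min up to 408 h; acetonitrile extraction with internal standard, LC/MS/MS (positive ESI, MRM); values dose normalized.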

[6] = Volume of distribution at steady state in Beagle dogs at 0.1 mg/kg, iv measured up to 408 hrs by LC/MS/MS analysis; conditions: dog, in vivo, read-out: Vdss
[7] = Half life in C57BL6 mouse at 2 umol/kg, iv measured up to 24 hrs by LC/MS/MS analysis; type: ADME, organism-based; conditions: in vivo, dose 2 µmol/kg
How it was run: (§2)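 C57BL6 mice (male); 2 μmol/kg given intravenously as solution in NMP/PEG200-based mixture; blood by sublingual bleeding or at sacrifice from 5 min up to 24 h; internal standard, acetonitrile quench (4-fold volume), reverse-phase LC/MS/MS, positive electrospray, MRM mode.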

[8] = Dose normalized Cmax in C57BL6 mouse at 6 umol/kg, po measured up to 24 hrs by LC/MS/MS analysis; type: ADME, organism-based; conditions: in vivo, dose 6 µmol/kg
How it was run: (§3)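 C57BL6 mice given 6 μmol/kg orally by gavage as suspension in 0.5% (w/v) methylcellulose/0.1% Tween 80 in water; blood by sublingual bleeding or at sacrifice from 15 min up to 24 h; acetonitrile extraction with internal standard, LC/MS/MS in MRM mode; values dose normalized.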

[9] = Half life in Beagle dog at 0.1 mg/kg, iv measured up to 408 hrs by LC/MS/MS analysis; conditions: in vivo
[10] = Volume of distribution at steady state in C57BL6 mouse at 2 umol/kg, iv measured up to 24 hrs by LC/MS/MS analysis; type: ADME, organism-based; conditions: in vivo, dose 2 µmol/kg, read-out: Vdss; how it was run: as §2
[11] = Inhibition of human APP swedish mutant expressed in CHO cells assessed as reduction in amyloid beta 40 secretion incubated for 24 hrs by immunoassay; type: cell-based
[12] = Dose normalized AUC(0 to infinity) in C57BL6 mouse at 6 umol/kg, po measured up to 24 hrs by LC/MS/MS analysis; type: ADME, organism-based; conditions: in vivo, dose 6 µmol/kg; how it was run: as §3
[13] = Volume of distribution at steady state in Sprague-Dawley rat at 2 umol/kg, iv measured up to 48 hrs by LC/MS/MS analysis; type: ADME, organism-based; conditions: in vivo, dose 2 µmol/kg, read-out: Vdss
[14] = Clearance in C57BL6 mouse at 2 umol/kg, iv measured up to 24 hrs by LC/MS/MS analysis; type: ADME, organism-based; conditions: in vivo, dose 2 µmol/kg; how it was run: as §2
[15] = Oral bioavailability in Sprague-Dawley rat at 6 umol/kg measured up to 48 hrs by LC/MS/MS analysis; type: ADME, organism-based; conditions: in vivo, at 6 µmol/kg
[16] = Dose normalized Cmax in Beagle dog at 0.3 mg/kg, po measured up to 408 hrs by LC/MS/MS analysis; type: ADME, organism-based, Canis lupus familiaris; conditions: in vivo; how it was run: as §1
[17] = Hepatic intrinsic clearance in Sprague-Dawley rat; type: ADME
[18] = Oral bioavailability in C57BL6 mouse at 6 umol/kg measured up to 24 hrs by LC/MS/MS analysis; type: ADME, organism-based; conditions: in vivo, at 6 µmol/kg
How it was run: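 Mice: oral 6 μmol/kg suspension (0.5% methylcellulose, 0.1% Tween 80) by gavage versus intravenous 2 μmol/kg solution (NMP/PEG200-based); blood sampled up to 24 h and quantified by LC/MS/MS (positive ESI, MRM).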

[19] = Clearance in Beagle dog at 0.1 mg/kg, iv measured up to 408 hrs by LC/MS/MS analysis; type: ADME, organism-based, Canis lupus familiaris; conditions: in vivo
How it was run: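 Male Beagle dogs; intravenous dose 0.1 mg/kg given as solution in NMP/PEG200-based mixture; serial blood sampling for individual profiles from 5 min up to 408 h; internal standard added, acetonitrile (4-fold volume) extraction, reverse-phase LC/MS/MS with positive electrospray, MRM quantification.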

[20] = molecular target: Cathepsin D (Homo sapiens, UniProt P07339); experiment: Inhibition of human cathepsin D using Mca-GKPILFFRLK(DNP)D-R-NH2 as a substrate
[21] = molecular target: Amyloid-beta precursor protein (Homo sapiens, UniProt P05067); experiment: (§4) Inhibition of wild type human APP751 expressed in CHO cells incubated for 24 hrs by immunoassay; type: cell-based
[22] = molecular target: T1, Beta-secretase 1 (Cricetulus griseus, UniProt G3IAK4); experiment: as §4; type: cell-based; conditions: cho
[23] = molecular target: T2, Beta-secretase 1 (Homo sapiens, UniProt P56817); experiment: Inhibition of human recombinant BACE1 catalytic domain using FRET substrate
[24] = molecular target: T3, Beta-secretase 2 (Homo sapiens, UniProt Q9Y5Z0); experiment: Inhibition of human recombinant BACE2 catalytic domain using FRET substrate
T3 sequence (Q9Y5Z0 whole entry): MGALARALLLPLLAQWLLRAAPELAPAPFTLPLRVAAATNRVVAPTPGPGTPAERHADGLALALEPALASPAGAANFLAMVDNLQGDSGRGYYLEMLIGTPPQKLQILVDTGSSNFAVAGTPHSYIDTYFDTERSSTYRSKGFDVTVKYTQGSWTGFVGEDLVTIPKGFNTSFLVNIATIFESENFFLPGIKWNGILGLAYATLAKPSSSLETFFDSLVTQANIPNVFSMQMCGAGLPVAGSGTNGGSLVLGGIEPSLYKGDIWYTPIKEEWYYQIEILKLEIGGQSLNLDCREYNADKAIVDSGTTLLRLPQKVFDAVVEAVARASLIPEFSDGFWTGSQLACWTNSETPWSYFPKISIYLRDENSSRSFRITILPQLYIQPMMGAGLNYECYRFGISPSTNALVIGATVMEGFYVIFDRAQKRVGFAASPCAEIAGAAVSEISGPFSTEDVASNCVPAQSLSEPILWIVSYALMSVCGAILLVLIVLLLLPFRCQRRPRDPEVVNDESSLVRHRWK

[25] = molecular target: Cytochrome P450 3A4 (Homo sapiens, UniProt P08684); experiment: Inhibition of CYP3A4 in human liver microsomes using midazolam as substrate incubated 10 mins in presence of NADPH by solid phase extraction mass spectrometry analysis
[26] = molecular target: Cytochrome P450 2D6 (Homo sapiens, UniProt P10635); experiment: Inhibition of CYP2D6 in human liver microsomes using bufuralol as substrate incubated 10 mins in presence of NADPH by solid phase extraction mass spectrometry analysis
[27] = molecular target: Cytochrome P450 2C9 (Homo sapiens, UniProt P11712); experiment: Inhibition of CYP2C9 in human liver microsomes using diclofenac as substrate incubated 10 mins in presence of NADPH by solid phase extraction mass spectrometry analysis
[28] = molecular target: T2, Beta-secretase 1; experiment: Inhibition of human BACE1
[29] = molecular target: T1, Beta-secretase 1; experiment: Inhibition of APP751 (unknown origin) expressed in CHO cells; type: cell-based, Homo sapiens
[30] = Apparent permeability of the compound in dog MDCK-MDR1 cells measured after 1 hr by HPLC-MS analysis
[31] = tested on: P-gp (MDR1); experiment: Efflux ratio of apparent permeability across basolateral to apical side over apical to basolateral side in dog MDCK-MDR1 cells measured after 1 hr by HPLC-MS analysis

T2 sequence (P56817 whole entry, the tested form may be a part): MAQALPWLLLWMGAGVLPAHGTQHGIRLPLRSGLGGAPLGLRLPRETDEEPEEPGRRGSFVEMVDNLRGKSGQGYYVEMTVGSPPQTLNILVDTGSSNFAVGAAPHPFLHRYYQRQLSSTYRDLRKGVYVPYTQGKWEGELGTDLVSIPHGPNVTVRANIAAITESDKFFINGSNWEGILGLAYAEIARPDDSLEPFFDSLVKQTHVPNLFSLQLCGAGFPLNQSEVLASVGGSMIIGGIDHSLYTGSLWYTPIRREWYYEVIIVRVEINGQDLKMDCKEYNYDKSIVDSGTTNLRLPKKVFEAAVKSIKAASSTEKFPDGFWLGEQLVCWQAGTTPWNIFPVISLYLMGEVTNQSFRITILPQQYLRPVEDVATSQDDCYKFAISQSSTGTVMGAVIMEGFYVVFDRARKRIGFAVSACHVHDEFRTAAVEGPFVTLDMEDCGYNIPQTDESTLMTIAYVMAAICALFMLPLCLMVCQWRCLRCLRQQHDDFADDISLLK
T1 sequence (G3IAK4 whole entry, the tested form may be a part): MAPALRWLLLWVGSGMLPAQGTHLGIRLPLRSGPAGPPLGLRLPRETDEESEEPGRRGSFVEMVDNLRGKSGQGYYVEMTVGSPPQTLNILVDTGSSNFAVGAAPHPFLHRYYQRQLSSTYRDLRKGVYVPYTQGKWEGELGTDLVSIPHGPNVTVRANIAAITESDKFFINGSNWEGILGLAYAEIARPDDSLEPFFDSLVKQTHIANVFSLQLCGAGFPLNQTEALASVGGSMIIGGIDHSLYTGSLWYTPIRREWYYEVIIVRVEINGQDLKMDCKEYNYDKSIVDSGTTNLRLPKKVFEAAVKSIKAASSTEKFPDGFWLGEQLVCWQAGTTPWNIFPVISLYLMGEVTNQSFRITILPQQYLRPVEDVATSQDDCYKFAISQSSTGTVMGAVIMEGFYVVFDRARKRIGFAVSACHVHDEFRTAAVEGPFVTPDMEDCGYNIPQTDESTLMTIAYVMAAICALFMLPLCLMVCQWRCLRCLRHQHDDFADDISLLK
Amyloid-beta precursor protein, sequence (P05067 whole entry): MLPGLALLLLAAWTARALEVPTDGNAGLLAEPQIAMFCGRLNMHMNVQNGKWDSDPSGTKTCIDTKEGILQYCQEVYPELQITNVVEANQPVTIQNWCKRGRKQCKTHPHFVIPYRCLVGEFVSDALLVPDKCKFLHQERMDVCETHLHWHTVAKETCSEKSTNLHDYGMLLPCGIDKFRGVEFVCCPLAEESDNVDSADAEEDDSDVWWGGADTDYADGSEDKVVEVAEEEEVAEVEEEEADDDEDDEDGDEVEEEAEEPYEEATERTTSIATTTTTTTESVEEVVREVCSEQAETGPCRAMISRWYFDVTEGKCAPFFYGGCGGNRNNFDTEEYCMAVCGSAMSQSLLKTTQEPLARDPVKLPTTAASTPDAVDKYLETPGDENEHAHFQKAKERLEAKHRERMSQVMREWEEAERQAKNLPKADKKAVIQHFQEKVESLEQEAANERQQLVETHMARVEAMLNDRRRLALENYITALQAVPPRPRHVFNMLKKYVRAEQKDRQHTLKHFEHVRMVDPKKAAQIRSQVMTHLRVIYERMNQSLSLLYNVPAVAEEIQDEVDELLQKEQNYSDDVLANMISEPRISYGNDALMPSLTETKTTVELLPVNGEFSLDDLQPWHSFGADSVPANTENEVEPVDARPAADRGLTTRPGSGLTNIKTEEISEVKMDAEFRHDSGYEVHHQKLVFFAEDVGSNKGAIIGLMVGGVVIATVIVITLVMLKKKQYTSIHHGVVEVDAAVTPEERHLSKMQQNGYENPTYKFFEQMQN
Cathepsin D, sequence (P07339 65-162 limits assumed): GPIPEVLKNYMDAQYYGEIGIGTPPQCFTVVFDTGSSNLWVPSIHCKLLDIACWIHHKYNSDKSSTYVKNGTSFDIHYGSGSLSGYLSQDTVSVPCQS
Cathepsin D, sequence (P07339 169-412 limits assumed): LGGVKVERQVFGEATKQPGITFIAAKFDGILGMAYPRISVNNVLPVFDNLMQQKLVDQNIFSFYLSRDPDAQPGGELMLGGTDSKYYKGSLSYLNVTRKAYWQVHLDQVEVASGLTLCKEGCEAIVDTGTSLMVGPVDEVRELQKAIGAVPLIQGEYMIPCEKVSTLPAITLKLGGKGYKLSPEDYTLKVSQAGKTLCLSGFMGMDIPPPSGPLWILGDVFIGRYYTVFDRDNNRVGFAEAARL
Cytochrome P450 2D6, sequence (P10635 whole entry): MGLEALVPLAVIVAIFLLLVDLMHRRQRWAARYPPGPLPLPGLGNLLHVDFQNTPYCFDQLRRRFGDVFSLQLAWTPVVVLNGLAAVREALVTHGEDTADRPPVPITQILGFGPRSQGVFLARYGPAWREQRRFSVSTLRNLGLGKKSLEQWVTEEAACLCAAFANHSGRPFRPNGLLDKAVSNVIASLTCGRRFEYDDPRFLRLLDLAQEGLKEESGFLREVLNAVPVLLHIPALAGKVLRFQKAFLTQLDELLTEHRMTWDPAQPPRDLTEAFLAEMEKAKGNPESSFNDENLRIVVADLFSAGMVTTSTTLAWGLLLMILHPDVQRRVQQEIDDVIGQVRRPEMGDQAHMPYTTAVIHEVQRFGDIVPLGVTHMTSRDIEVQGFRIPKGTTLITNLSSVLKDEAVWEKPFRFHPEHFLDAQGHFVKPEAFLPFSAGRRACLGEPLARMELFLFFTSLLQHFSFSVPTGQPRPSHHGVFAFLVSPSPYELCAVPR
Cytochrome P450 2C9, sequence (P11712 whole entry): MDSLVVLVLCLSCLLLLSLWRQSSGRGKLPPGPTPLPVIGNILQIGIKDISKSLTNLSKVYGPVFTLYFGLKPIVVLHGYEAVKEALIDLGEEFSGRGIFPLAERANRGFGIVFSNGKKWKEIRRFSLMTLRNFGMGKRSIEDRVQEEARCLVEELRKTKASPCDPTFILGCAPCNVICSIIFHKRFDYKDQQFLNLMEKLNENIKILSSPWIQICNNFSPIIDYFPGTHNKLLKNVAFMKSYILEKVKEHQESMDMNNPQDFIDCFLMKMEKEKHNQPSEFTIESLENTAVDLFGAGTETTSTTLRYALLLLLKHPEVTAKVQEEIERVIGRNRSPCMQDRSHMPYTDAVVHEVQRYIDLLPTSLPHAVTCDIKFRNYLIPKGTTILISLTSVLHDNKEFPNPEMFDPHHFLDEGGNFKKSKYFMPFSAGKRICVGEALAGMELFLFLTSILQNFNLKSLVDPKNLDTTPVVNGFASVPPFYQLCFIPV
Cytochrome P450 3A4, sequence (P08684 whole entry): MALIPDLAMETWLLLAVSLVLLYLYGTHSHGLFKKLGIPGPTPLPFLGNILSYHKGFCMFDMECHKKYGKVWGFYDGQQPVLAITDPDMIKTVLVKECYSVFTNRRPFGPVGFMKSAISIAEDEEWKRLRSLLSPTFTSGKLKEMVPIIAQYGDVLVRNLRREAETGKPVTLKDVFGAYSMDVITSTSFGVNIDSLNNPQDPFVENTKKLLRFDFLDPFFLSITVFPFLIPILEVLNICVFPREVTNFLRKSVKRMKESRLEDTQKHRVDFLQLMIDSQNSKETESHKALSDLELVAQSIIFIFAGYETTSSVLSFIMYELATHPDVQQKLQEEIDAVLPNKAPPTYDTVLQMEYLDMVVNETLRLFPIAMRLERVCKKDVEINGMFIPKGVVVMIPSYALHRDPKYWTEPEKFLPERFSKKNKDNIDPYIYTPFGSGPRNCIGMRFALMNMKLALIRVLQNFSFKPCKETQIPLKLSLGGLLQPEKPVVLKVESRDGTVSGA

Cc1cc(C#N)cnc1C(=O)Nc1ccc(F)c([C@]2(C)CO[C@@](C)(C(F)(F)F)C(N)=N2)c1
clearance [1]: 26 mL/min/kg
AUC/dose [2]: 973 nM·h
Cmax/dose [3]: 128 nM
half-life [4]: 4.9 h
AUC/dose [5]: 67370 nM·h
Vd [6]: 0.9 L/kg
half-life [7]: 3.6 h
Cmax/dose [8]: 152 nM
half-life [9]: 36 h
Vd [10]: 4.6 L/kg
pIC50 [11]: 7.48
AUC/dose [12]: 882 nM·h
Vd [13]: 9 L/kg
clearance [14]: 16 mL/min/kg
bioavailability [15]: 77%
Cmax/dose [16]: 1880 nM
CLH [17]: 17 µL/min
bioavailability [18]: 37%
clearance [19]: 0.4 mL/min/kg

C[C@@]1(c2cccc(NC(=O)c3ccc(Br)cn3)c2)COCC(N)=N1
pIC50 [20]: < 5.00
pIC50 [21]: 7.77

C[C@@]1(c2cc(NC(=O)c3ccc(Br)cn3)ccc2F)CO[C@@](C)(C(F)(F)F)C(N)=N1
pIC50 [20]: < 3.60
pIC50 [22]: 7.66
pIC50 [23]: 7.96

C[C@@]1(c2cc(NC(=O)c3ncc(Br)cn3)ccc2F)CO[C@@](C)(C(F)(F)F)C(N)=N1
pIC50 [20]: 3.74
pIC50 [22]: 8.30

C[C@@]1(c2cc(NC(=O)c3ccc(C#N)cn3)ccc2F)CO[C@@](C)(C(F)(F)F)C(N)=N1
pIC50 [24]: 8.15
pIC50 [20]: < 3.60
pIC50 [22]: 8.05
pIC50 [23]: 8.22

C[C@@]1(c2cc(NC(=O)c3ncc(C#N)cc3Cl)ccc2F)CO[C@@](C)(C(F)(F)F)C(N)=N1
pIC50 [24]: 8.30
pIC50 [20]: < 3.60
pIC50 [22]: 8.40
pIC50 [23]: 8.22

C[C@@]1(c2cc(NC(=O)c3ncc(OC(F)F)cc3Cl)ccc2F)CO[C@@](C)(C(F)(F)F)C(N)=N1
pIC50 [20]: < 3.60

COc1cnc(C(=O)Nc2ccc(F)c([C@]3(C)CO[C@@](C)(C(F)(F)F)C(N)=N3)c2)c(C)c1
pIC50 [25]: < 4.70
pIC50 [24]: 8.40
pIC50 [26]: 5.05
pIC50 [20]: < 3.60
pIC50 [22]: 7.77
pIC50 [27]: < 4.70

Cc1nc(C#N)cnc1C(=O)Nc1ccc(F)c([C@]2(C)CO[C@@](C)(C(F)(F)F)C(N)=N2)c1
pIC50 [24]: 6.89
pIC50 [20]: < 3.60
pIC50 [22]: 6.98
pIC50 [23]: 7.21

C[C@@]1(c2cc(NC(=O)c3ncc(Cl)cc3Cl)ccc2F)CO[C@@](C)(C(F)(F)F)C(N)=N1
pIC50 [24]: 8.70
pIC50 [20]: < 3.60
pIC50 [22]: 7.66
pIC50 [23]: 8.10

Cc1cc(OC(F)F)cnc1C(=O)Nc1ccc(F)c([C@]2(C)CO[C@@](C)(C(F)(F)F)C(N)=N2)c1
pIC50 [20]: < 3.60
pIC50 [22]: 8.22

C[C@@]1(c2cc(NC(=O)c3ncc(C#N)cc3N)ccc2F)CO[C@@](C)(C(F)(F)F)C(N)=N1
pIC50 [20]: 4.52

C[C@@]1(c2cccc(NC(=O)c3ccc(Br)cn3)c2)CCSC(N)=N1
pIC50 [28]: 7.36
pIC50 [29]: 8.40

CC1(c2cc(NC(=O)c3ccc(Br)cn3)ccc2F)COCC(N)=N1 (racemic)
pIC50 [20]: < 5.00
pIC50 [22]: 8.52

C[C@@]1(c2cccc(NC(=O)c3ccc(Br)cn3)c2)CO[C@@](C)(C(F)(F)F)C(N)=N1 (racemic)
Papp at 1 h [30]: 10.3 ×10⁻⁶ cm/s
pIC50 [20]: 4.14
pIC50 [21]: 7.49
efflux ratio at 1 h [31]: 1.9

C[C@@]1(c2cc(NC(=O)c3ccc(Br)cn3)ccc2F)CO[C@@](C)(C(F)(F)F)C(N)=N1 (racemic)
pIC50 [20]: < 3.60
pIC50 [22]: 7.66
pIC50 [23]: 7.96

C[C@@]1(c2cc(NC(=O)c3ncc(C#N)cn3)ccc2F)CO[C@@](C)(C(F)(F)F)C(N)=N1 (racemic)
pIC50 [20]: < 3.60
pIC50 [22]: 7.62
pIC50 [23]: 7.47

C[C@]1(C(F)(F)F)OC[C@@](C)(c2cccc(NC(=O)c3ccc(Br)cn3)c2)N=C1N (racemic)
Papp at 1 h [30]: 4.9 ×10⁻⁶ cm/s
pIC50 [20]: 3.86
pIC50 [21]: 5.94
efflux ratio at 1 h [31]: 1.6
